According to ChEMBL document CHEMBL1145786, “Synthesis and structure-activity relationship of alpha-sulfonylhydroxamic acids as novel, orally active matrix metalloproteinase inhibitors for the treatment of osteoarthritis” (J Med Chem, 2003):

Key:
[1] = target: T1, Disintegrin and metalloproteinase domain-containing protein 17 (Homo sapiens, UniProt P78536); test: In vitro inhibition against tumor necrosis factor alpha converting enzyme at 10 uM concentration
Outline: (§1)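 Single-point enzyme inhibition at 10 µM inhibitor, reported as percent inhibition. Full dose-response curves were run only where inhibition reached at least 60% at 10 µM.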

[2] = target: T2, Interstitial collagenase (Homo sapiens) (UniProt P03956); test: Inhibition of Matrix metalloprotease-1 at 10 uM; outline: as §1
T2 sequence (whole entry): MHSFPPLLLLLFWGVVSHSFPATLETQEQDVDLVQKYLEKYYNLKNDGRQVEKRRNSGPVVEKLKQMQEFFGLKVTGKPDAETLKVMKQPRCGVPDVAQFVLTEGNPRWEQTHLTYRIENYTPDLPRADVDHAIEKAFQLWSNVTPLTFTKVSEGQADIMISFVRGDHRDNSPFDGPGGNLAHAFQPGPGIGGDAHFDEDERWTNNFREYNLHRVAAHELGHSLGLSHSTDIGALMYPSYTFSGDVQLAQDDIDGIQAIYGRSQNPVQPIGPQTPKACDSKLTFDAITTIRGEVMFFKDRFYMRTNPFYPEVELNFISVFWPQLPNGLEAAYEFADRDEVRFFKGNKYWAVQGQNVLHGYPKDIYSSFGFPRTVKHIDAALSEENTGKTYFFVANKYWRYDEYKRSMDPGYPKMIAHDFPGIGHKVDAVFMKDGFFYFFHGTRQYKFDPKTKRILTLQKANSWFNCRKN

[3] = target: T3, Matrix metalloproteinase-9 (Homo sapiens, UniProt P14780); test: Inhibition of Matrix metalloprotease-9 at 10 uM; outline: as §1
[4] = target: T3, Matrix metalloproteinase-9; test: In vitro inhibition of matrix metalloprotease-9
Outline: (§2)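 Each inhibitor concentration tested in triplicate. IC50 derived from a four-parameter logistic fit of the data within a single experiment, and the reported value is the mean of the triplicate values.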

Interstitial collagenase [5] = target: T4, Interstitial collagenase (Homo sapiens, UniProt P03956); test: In vitro inhibition of matrix metalloprotease-1
T4 sequence (P03956 whole entry): T2 sequence (whole entry)

Collagenase 3 [6] = target: T5, Collagenase 3 (Homo sapiens, UniProt P45452); test: In vitro inhibition of matrix metalloprotease-13
[7] = target: T1, Disintegrin and metalloproteinase domain-containing protein 17; test: Inhibition of Tumor necrosis factor alpha converting enzyme at 10 uM
Mus musculus [8] = test: Compound was tested in vivo for inhibition using dialysis implant data, value expressed relative to activity of CGS-27023 at dose 25 mg/kg(po) (73 +/-4); type: functional
Outline: (§3)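 Groups of mice dosed orally at 25 mg/kg with drug or vehicle carrying an implanted enzyme-containing dialysis bag. After 1 h of exposure, bag retrieved, and enzyme activity inside measured spectrophotometrically against bags from vehicle-treated mice. Percent inhibition expressed relative to CGS-27023 (set as 1) run as standard.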

Mus musculus [9] = test: Compound was tested in vivo for inhibition using dialysis implant, value expressed relative to activity of CGS-27023 at dose 25 mg/kg(po) (66 +/- 4); type: functional; outline: as §3
Rattus norvegicus = test: Compound was tested in vivo for inhibition in rat sponge-wrapped cartilage model, value expressed relative to activity of CGS-27023 at dose 25 mg/kg (p.o.) in (52+/-4); type: functional; conditions: route oral
Outline: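 Oral dosing at 25 mg/kg once daily for 3 weeks, with CGS-27023 as comparator. Read-out was percent inhibition of degradation of bovine cartilage in the sponge-wrapped implant.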

Mus musculus [10] = test: Compound was tested in vivo for inhibition using dialysis implant, value expressed relative to activity of CGS-27023 at dose 25 mg/kg(po)(53 +/-4); type: functional; outline: as §3
Mus musculus [11] = test: Compound was tested in vivo for inhibition using dialysis implant, value expressed relative to activity of CGS-27023 at dose 25 mg/kg(po)(53 +/- 4); type: functional; outline: as §3
Collagenase 3 [12] = target: T5, Collagenase 3; test: Inhibition of Matrix metalloprotease-13
Interstitial collagenase [13] = target: T4, Interstitial collagenase; test: Inhibition of Matrix metalloprotease-1; outline: as §2
[14] = target: T3, Matrix metalloproteinase-9; test: Inhibition of Matrix metalloprotease-9; outline: as §2
[15] = target: T1, Disintegrin and metalloproteinase domain-containing protein 17; test: Inhibition of Tumor necrosis factor alpha converting enzyme
Mus musculus [16] = test: Compound was tested in vivo for inhibition using dialysis implant, values expressed relative to activity of CGS-27023 at dose 25 mg/kg(po)(60 +/-4); type: functional; outline: as §3
Mus musculus [17] = test: Compound was tested in vivo for inhibition using dialysis implant, values expressed relative to activity of CGS-27023 at dose 25 mg/kg(po)(68 +/-3); type: functional; outline: as §3
Mus musculus [18] = test: Compound was tested in vivo for inhibition using dialysis implant data, value expressed relative to activity of CGS-27023 at dose 25 mg/kg(po)(67 +/-3); type: functional; outline: as §3
Mus musculus [19] = test: Compound was tested in vivo for inhibition using dialysis implant, value expressed relative to activity of CGS-27023 at dose 25 mg/kg(po) (77+/-3); type: functional; outline: as §3
Mus musculus [20] = test: Compound was tested in vivo for inhibition using dialysis implant, value expressed relative to activity of CGS-27023 at dose 25 mg/kg (p.o.) (66+/-4); type: functional; conditions: route oral; outline: as §3

T1 sequence (P78536 whole entry, the tested form may be a part): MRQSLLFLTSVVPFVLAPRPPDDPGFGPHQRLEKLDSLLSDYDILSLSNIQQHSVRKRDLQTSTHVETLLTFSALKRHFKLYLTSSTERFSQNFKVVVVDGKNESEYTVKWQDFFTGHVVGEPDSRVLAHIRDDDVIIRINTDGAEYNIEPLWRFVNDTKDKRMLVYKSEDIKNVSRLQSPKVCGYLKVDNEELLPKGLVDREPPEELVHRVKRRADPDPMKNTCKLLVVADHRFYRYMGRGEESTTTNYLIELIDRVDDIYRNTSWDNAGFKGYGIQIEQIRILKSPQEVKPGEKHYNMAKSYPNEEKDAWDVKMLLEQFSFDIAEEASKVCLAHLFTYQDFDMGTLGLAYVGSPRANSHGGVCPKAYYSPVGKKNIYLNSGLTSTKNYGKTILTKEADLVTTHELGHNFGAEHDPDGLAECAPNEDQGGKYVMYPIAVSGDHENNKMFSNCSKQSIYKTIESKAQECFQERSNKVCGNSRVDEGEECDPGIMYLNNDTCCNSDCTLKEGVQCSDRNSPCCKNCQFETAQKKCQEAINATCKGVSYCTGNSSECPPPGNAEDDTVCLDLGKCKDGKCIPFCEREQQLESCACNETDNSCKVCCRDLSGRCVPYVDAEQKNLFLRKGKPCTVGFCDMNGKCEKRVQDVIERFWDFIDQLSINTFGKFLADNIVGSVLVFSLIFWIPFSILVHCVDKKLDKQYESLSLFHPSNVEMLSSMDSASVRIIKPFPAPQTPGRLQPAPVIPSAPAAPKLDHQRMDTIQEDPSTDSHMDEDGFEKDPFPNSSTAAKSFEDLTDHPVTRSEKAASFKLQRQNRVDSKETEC
T3 sequence (P14780 whole entry): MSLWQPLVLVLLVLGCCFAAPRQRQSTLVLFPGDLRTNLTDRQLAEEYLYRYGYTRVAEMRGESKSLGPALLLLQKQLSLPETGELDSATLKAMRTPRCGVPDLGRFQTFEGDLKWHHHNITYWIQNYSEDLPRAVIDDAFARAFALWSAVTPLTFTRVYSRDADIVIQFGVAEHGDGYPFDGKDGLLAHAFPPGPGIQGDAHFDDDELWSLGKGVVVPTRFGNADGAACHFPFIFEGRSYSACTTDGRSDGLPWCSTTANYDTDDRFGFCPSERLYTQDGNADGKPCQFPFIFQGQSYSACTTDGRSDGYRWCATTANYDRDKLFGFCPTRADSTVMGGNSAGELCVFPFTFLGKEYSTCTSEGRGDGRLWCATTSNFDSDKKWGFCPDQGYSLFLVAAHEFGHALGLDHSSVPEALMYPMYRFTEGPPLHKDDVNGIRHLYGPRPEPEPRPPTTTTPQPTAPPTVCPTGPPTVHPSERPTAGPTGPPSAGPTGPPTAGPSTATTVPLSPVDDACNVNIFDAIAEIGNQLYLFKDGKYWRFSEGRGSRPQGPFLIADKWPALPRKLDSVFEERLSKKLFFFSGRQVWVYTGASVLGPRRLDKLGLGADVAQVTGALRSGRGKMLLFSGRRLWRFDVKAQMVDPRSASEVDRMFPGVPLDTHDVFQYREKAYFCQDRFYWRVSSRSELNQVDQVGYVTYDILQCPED

## COc1ccc(S(=O)(=O)C(C)(Cc2ccc(-c3ccccc3)cc2)C(=O)NO)cc1 (centres undefined)
[1]
  inhibition: 17%

## CCCC(CCC)(C(=O)NO)S(=O)(=O)c1ccc(OC)cc1
[2]
  inhibition: 30%
[1]
  inhibition: 24%

## COc1ccc(S(=O)(=O)C(C(=O)NO)C(C)C)cc1 (centres undefined)
[3]
  inhibition: 27%
[1]
  inhibition: 52%

## CCCCCCCCCCCCC(C(=O)NO)S(=O)(=O)c1ccc(OC)cc1 (centres undefined)
[2]
  inhibition: 18%

## CCCCCCCCS(=O)(=O)C(C)(Cc1ccc(OCCN2CCCCC2)cc1)C(=O)NO (centres undefined)
[1]
  inhibition: 65%
[4]
  IC50: 23 nM
Interstitial collagenase [5]
  IC50: 10 nM
Collagenase 3 [6]
  IC50: 55 nM

## COc1ccc(S(=O)(=O)C(CC=C(C)C)(CC=C(C)C)C(=O)NO)cc1
[4]
  IC50: 0.5 nM

## COc1ccc(S(=O)(=O)C(C)(Cc2ccc(OCCN(C(C)C)C(C)C)cc2)C(=O)NO)cc1 (centres undefined)
[7]
  inhibition: 31%

## COc1ccc(S(=O)(=O)C(C)(Cc2ccc(OCCCN3CCN(c4cccc(Cl)c4)CC3)cc2)C(=O)NO)cc1 (centres undefined)
Mus musculus [8]
  inhibition in vivo at 25 mg/kg: 72%
[1]
  inhibition: 40%
[4]
  IC50: 7 nM

## COc1ccc(S(=O)(=O)C(Cc2ccccc2)C(=O)NO)cc1 (centres undefined)
Collagenase 3 [6]
  IC50: 100 nM

## COc1ccc(S(=O)(=O)C(C)(Cc2ccc(OCCN3CCCCCC3)cc2)C(=O)NO)cc1 (centres undefined)
Mus musculus [9]
  inhibition in vivo at 25 mg/kg: 65%
[1]
  inhibition: 29%
Rattus norvegicus
  inhibition in vivo at 25 mg/kg: 67%

## CCCCCCCCS(=O)(=O)C(C)(Cc1ccccc1)C(=O)NO (centres undefined)
[1]
  inhibition: 1%

## CCCCC(C(=O)NO)S(=O)(=O)c1ccc(OC)cc1 (centres undefined)
[2]
  inhibition: 8%
[1]
  inhibition: 54%

## CC(C)=CCC(CC=C(C)C)(C(=O)NO)S(=O)(=O)c1ccc(C)cc1
[1]
  inhibition: 36%
Collagenase 3 [6]
  IC50: 6 nM

## CCCCOc1ccc(S(=O)(=O)C(C)(Cc2ccc(OCCN3CCCCC3)cc2)C(=O)NO)cc1 (centres undefined)
Mus musculus [10]
  inhibition in vivo at 25 mg/kg: 64%
[1]
  inhibition: 30%
[4]
  IC50: 3 nM

## CC(Cc1ccccc1)(C(=O)NO)S(=O)(=O)c1cccs1 (centres undefined)
[1]
  inhibition: 20%
[4]
  IC50: 49 nM
Interstitial collagenase [5]
  IC50: 49 nM
Collagenase 3 [6]
  IC50: 37 nM

## CCN(CC)COc1ccc(CC(C)(C(=O)NO)S(=O)(=O)c2ccc(-c3ccco3)cc2)cc1 (centres undefined)
[1]
  inhibition: 45%
[4]
  IC50: 4 nM
Interstitial collagenase [5]
  IC50: 14 nM
Collagenase 3 [6]
  IC50: 2 nM

## COc1ccc(S(=O)(=O)C(CCC(C)C)(Cc2cccnc2)C(=O)NO)cc1 (centres undefined)
[1]
  inhibition: 41%

## C=CCC(CC=C)(C(=O)NO)S(=O)(=O)c1ccc(OC)cc1
[1]
  inhibition: 7%

## COc1ccc(S(=O)(=O)C(Cc2cccnc2)(CC(C)C)C(=O)NO)cc1 (centres undefined)
[1]
  inhibition: 42%
Interstitial collagenase [5]
  IC50: 1000 nM

## CCOc1ccc(S(=O)(=O)C(C)(Cc2ccc(OCCN(CC)CC)cc2)C(=O)NO)cc1 (centres undefined)
Mus musculus [11]
  inhibition in vivo at 25 mg/kg: 74%
Collagenase 3 [12]
  IC50: 16 nM
Interstitial collagenase [13]
  IC50: 627 nM
[14]
  IC50: 11 nM

## CCCCCCCC[C@@](Cc1cccnc1)(C(=O)NO)S(=O)(=O)c1ccc(OC)cc1
[15]
  IC50: 669 nM

## COc1ccc(S(=O)(=O)C(C)(Cc2cccnc2)C(=O)NO)cc1 (centres undefined)
[1]
  inhibition: 17%

## COc1ccc(S(=O)(=O)[C@](C)(Cc2ccc(OCCN3CCCCC3)cc2)C(=O)NO)cc1 (stereo in doubt; form 1)
Mus musculus [16]
  inhibition in vivo at 25 mg/kg: 15%
[4]
  IC50: 112 nM
Interstitial collagenase [5]
  IC50: 2530 nM

## C#CCC(Cc1cccnc1)(C(=O)NO)S(=O)(=O)c1ccc(OC)cc1 (centres undefined)
[1]
  inhibition: 23%
Collagenase 3 [6]
  IC50: 32 nM

## CCCC[C@@](Cc1cccnc1)(C(=O)NO)S(=O)(=O)c1ccc(OC)cc1
[3]
  inhibition: 88%
[15]
  IC50: 764 nM

## COc1ccc(S(=O)(=O)C(C)(Cc2ccc3ccccc3c2)C(=O)NO)cc1 (centres undefined)
[4]
  IC50: 8 nM

## COc1ccc(S(=O)(=O)C(C)(Cc2ccccc2)C(=O)NO)cc1 (centres undefined)
[1]
  inhibition: 15%

## COc1ccc(CS(=O)(=O)C(C)(Cc2ccccc2)C(=O)NO)cc1 (centres undefined)
[1]
  inhibition: 3%
Interstitial collagenase [5]
  IC50: 10 nM

## COc1ccc(S(=O)(=O)[C@](C)(Cc2ccc(OCCN3CCCCC3)cc2)C(=O)NO)cc1 (stereo in doubt; form 2)
[4]
  IC50: 5 nM
Interstitial collagenase [5]
  IC50: 154 nM
Mus musculus [17]
  inhibition in vivo at 25 mg/kg: 69%

## COc1ccc(S(=O)(=O)C(C)(C/C=C/c2ccccc2)C(=O)NO)cc1 (centres undefined)
[1]
  inhibition: 65%
[4]
  IC50: 16 nM
Interstitial collagenase [5]
  IC50: 299 nM
Collagenase 3 [6]
  IC50: 12 nM

## COc1ccc(S(=O)(=O)C(C)(Cc2ccc(OCCN3CCOCC3)cc2)C(=O)NO)cc1 (centres undefined)
Mus musculus [18]
  inhibition in vivo at 25 mg/kg: 48%
[1]
  inhibition: 47%
[4]
  IC50: 21 nM
Interstitial collagenase [5]
  IC50: 413 nM

## CC(Cc1ccc(OCCN2CCCCC2)cc1)(C(=O)NO)S(=O)(=O)c1cccs1 (centres undefined)
[1]
  inhibition: 51%
[4]
  IC50: 79 nM
Interstitial collagenase [5]
  IC50: 99 nM
Collagenase 3 [6]
  IC50: 85 nM

## COc1ccc(S(=O)(=O)C(C)(Cc2ccc(OCCN3CCCCC3)cc2)C(=O)NO)cc1 (centres undefined)
[1]
  inhibition: 41%
Rattus norvegicus
  inhibition in vivo at 25 mg/kg: 69%
Mus musculus [19]
  inhibition in vivo at 25 mg/kg: 78%

## CCN(CC)CCOc1ccc(CC(C)(C(=O)NO)S(=O)(=O)c2ccc(OC)cc2)cc1 (centres undefined)
Mus musculus [20]
  inhibition in vivo at 25 mg/kg: 68%
[1]
  inhibition: 39%
[4]
  IC50: 13 nM
Collagenase 3 [6]
  IC50: 15 nM

## C#CCC(CC#C)(C(=O)NO)S(=O)(=O)c1ccc(OC)cc1
[1]
  inhibition: 20%
